Compound activity from PubChem.
MT stabilize HCS: stabilizes microtubules in HeLa cells. HeLa tubulin immunostaining HCS, 24 h; share of cells brighter than vehicle mean+2SD. % tubulin-high responders, % at 10 µM. 0.83% of 200,000 active. AID 2205;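 active means plate Z-score above 3 for both tubulin-high and condensed-nucleus cell shares, with cell loss under 80%, at 10 µM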;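 further: anti alpha tubulin signal scored within the nucleus-defined area of each cell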
bCat nuc transl: modulators of beta-catenin nuclear translocation; nuclear translocation activity, % at 5 µM; 0.3% of 190,000 active; AID 1665; HeLa beta-catenin nuclear translocation, immunofluorescence imaging;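 active means nuclear translocation activity above 50% at 5 µM, with a well cell count of 50 or more; inconclusive means wells under 50 cells across six images, flagged as toxic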;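 further: per-cell ratio of nuclear to cytoplasmic median beta-catenin stain intensity; plate controls were DMSO negative control for no effect and GSK-3 inhibitor IX positive control for full effect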
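Test system: HeLa cells, endogenous beta-catenin; Compound: single 5 µM dose plus 0.02–20 µM confirmation series; Times: compound exposure 24 h at 37°C; Signal: fluorescence imaging of beta-catenin antibody stain plus DAPI; Read-out: % activation, nuclear-to-cytoplasmic median beta-catenin signal ratio per cell.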
HSV replic up: increases HSV replication in cells; HSV replication augmentation in cells, fold increase; maximum fold increase; 0.005% of 220,000 active; AID 1956; in the data active means maximum fold increase above about 1.5; inconclusive means no clear call, values can overlap the other calls; tested in PC3 cells
Furin inhibitor: human furin inhibition. P09958. purified furin, fluorogenic substrate cleavage. inhibition, % at 20 µM or 30 µM. 0.061% of 220,000 active; in the data active means inhibition above about 25%
Target sequence (P09958 108-714 limits assumed): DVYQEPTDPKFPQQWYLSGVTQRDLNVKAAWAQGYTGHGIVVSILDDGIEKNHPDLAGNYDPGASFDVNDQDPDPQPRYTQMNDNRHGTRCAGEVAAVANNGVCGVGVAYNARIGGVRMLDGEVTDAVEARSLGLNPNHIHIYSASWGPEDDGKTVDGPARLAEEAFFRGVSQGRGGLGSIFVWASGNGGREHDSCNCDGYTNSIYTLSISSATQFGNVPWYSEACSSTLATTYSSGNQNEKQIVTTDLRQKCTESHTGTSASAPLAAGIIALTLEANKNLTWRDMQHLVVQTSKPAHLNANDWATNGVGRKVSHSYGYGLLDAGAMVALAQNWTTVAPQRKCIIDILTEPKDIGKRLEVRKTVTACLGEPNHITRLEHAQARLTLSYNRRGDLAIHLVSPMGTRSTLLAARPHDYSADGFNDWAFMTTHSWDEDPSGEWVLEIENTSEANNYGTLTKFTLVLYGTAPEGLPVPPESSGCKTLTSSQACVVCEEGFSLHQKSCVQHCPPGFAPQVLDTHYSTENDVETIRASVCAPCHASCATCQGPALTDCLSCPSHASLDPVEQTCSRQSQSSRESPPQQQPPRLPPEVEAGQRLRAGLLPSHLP
Autophagy HCS: modulators of autophagy | MEF GFP-LC3 puncta imaging; test concentration mostly 10 µM | calls only at 10 µM (by protocol) | 0.98% of 190,000 active;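 active means percentage of spot-positive cells more than 3 SD above its plate mean, without a fluorescence outlier flag or 80% toxicity; inconclusive means no clear call, values can overlap the other calls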;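 further: spot-positive cell cutoff set from DMSO-treated cells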
Insulin prom up: MIN6 insulin promoter up-regulation; 0.3% of 190,000 active; AID 1625; z-score at 5 µM; MIN6 insulin promoter-GFP reporter, high-content imaging; active compounds read high;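 active means z-score above 3 at 5 µM with at least 500 cells counted in the well; inconclusive means wells under 500 cells, flagged as cytotoxic or low count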
The depositor's hits bear a star. Compounds with a hit are over-represented: about 1.9% of the library has one in this group of screens.

For COc1ccccc1/C=C/C(=O)NCc1cccnc1 the results were MT stabilize HCS 4, bCat nuc transl 4, HSV replic up inactive, Furin inhibitor -1, Autophagy HCS inactive and Insulin prom up -0.65.
Screening COc1ccc2oc(-c3ccccc3[N+](=O)[O-])cc(=O)c2c1 returned MT stabilize HCS 16*, bCat nuc transl 18, HSV replic up inactive, Furin inhibitor -13, Autophagy HCS inactive and Insulin prom up 0.21.
For CC(On1nnc2ccccc21)C(=O)N1CCN(Cc2ccccc2)CC1 (centres undefined) the results were MT stabilize HCS 2, bCat nuc transl -1, HSV replic up inactive, Furin inhibitor -29, Autophagy HCS inactive and Insulin prom up -0.65.
Screening CCCCCOc1ccc(Br)cc1/C(C)=N/NC1=NCCN1 returned MT stabilize HCS 8, bCat nuc transl 20, Furin inhibitor -13, Autophagy HCS active and Insulin prom up -5.2.
Screening Cc1nn(-c2ccccc2)c(C)c1NC(=O)c1cccs1 returned MT stabilize HCS 41*, HSV replic up inactive, Furin inhibitor -3, Autophagy HCS inactive and Insulin prom up 0.36.
For O=[N+]([O-])c1cc(-c2cnc3ccccc3n2)ccc1Oc1ccc(Cl)cc1 the results were MT stabilize HCS 6, bCat nuc transl -1, HSV replic up inactive, Furin inhibitor -5, Autophagy HCS active and Insulin prom up 0.37.
Cc1ccc2nc(NC(=O)CCNS(=O)(=O)c3ccc(Br)s3)sc2c1 was read as MT stabilize HCS 6, bCat nuc transl -3, HSV replic up inactive, Furin inhibitor -24, Autophagy HCS active and Insulin prom up -0.86.
For Cc1ccc(S(=O)(=O)NC(=O)Nc2nccs2)cc1 the results were bCat nuc transl 0, HSV replic up inactive, Furin inhibitor -22 and Insulin prom up 0.47.
Cc1cc(C(=O)N2CCCC(C(=O)c3cc(F)ccc3F)C2)c(C)o1 (centres undefined) was read as MT stabilize HCS 3, bCat nuc transl 1, HSV replic up inactive, Furin inhibitor -25, Autophagy HCS inactive and Insulin prom up -0.22.
For CSc1ccc(S(=O)(=O)N(CC(=O)NN=C2CCN(C)CC2)c2ccc(C)cc2)cc1 the results were MT stabilize HCS 4, bCat nuc transl 0, HSV replic up inactive, Furin inhibitor -31, Autophagy HCS inactive and Insulin prom up 0.73.
CC(C)(C)N=C1NN=C(c2cc3ccccc3o2)CS1 was read as MT stabilize HCS 3, bCat nuc transl -1, HSV replic up inactive, Furin inhibitor -11, Autophagy HCS inactive and Insulin prom up -0.45.
Screening Cc1ccc(CNC(=O)Cc2ccc(-c3ccccc3)cc2)cc1 returned MT stabilize HCS 16, HSV replic up inactive, Furin inhibitor -8 and Autophagy HCS inactive.
For O=C(/C=C/c1ccc(Cl)cc1Cl)c1ccc[nH]1 the results were MT stabilize HCS 5, bCat nuc transl 0, HSV replic up inactive, Furin inhibitor -17, Autophagy HCS inactive and Insulin prom up -1.2.
`COc1ccc(Nc2nnc(SCC(=O)/C=C3/N(C)c4ccccc4C3(C)C)s2)cc1` gave MT stabilize HCS 1, HSV replic up inactive, Furin inhibitor 8, Autophagy HCS inactive and Insulin prom up -4.8.
COc1ccc(OC)c(C2C3CN(C(C)C)CC=C3C(C#N)=C(N)C2(C#N)C#N)c1 (centres undefined) was read as MT stabilize HCS 3, bCat nuc transl 6, HSV replic up inconclusive, Furin inhibitor -10, Autophagy HCS active and Insulin prom up 17*.
For Cc1ccc(S(=O)(=O)Oc2ccccc2/C=N/NC(N)=S)cc1 the results were MT stabilize HCS 32, bCat nuc transl 33, HSV replic up inactive, Furin inhibitor -16, Autophagy HCS active and Insulin prom up -1.5.
O=C(NCc1ccc(F)cc1)C1CCCN(S(=O)(=O)c2cccnc2)C1 (centres undefined) was read as MT stabilize HCS 2, bCat nuc transl -2, HSV replic up inactive, Furin inhibitor -25, Autophagy HCS inactive and Insulin prom up 3.5*.
Screening CSc1ccccc1NS(=O)(=O)c1ccccc1 returned MT stabilize HCS 3, bCat nuc transl -3, HSV replic up inactive, Furin inhibitor -9, Autophagy HCS inactive and Insulin prom up -0.89.
For Cc1cc(C)c2c(=O)cc(C(F)(F)F)oc2n1 the results were MT stabilize HCS 3, bCat nuc transl -3, HSV replic up inactive, Furin inhibitor -14, Autophagy HCS inactive and Insulin prom up 0.34.
Screening Cc1ccc(C)c(NC(=S)N2CCCCC2CO)c1 (centres undefined) returned MT stabilize HCS 2, bCat nuc transl -1, HSV replic up inactive, Furin inhibitor -17, Autophagy HCS inactive and Insulin prom up 1.7.
